Results published in ChEMBL document CHEMBL5338772, “Stereochemical Control of Splice Modulation in FD-895 Analogues” (J Med Chem, 2023).
The source made the active and inactive calls. No cut-off for these calls is given here.

Assays:
SF3B1 pre-mRNA [1] = assay: Modulation of splicing in SF3B1 pre-mRNA in human HCT-116 cells assessed as intron 13 retention at 100 to 500 nM incubated for 24 hrs by qRT-PCR analysis; type: functional, cell-based; conditions: dose 100-500 nM
How it was run: (§1)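 HCT-116 cells in supplemented McCoy's 5a with 0.5% final DMSO were treated for 24 h at 100, 250 or 500 nM. Total RNA isolated and DNase-treated (1 µg). qPCR used 2.5 µM each primer on 5 ng cDNA, 40 cycles. Intron retention was computed by the 2^-CT method relative to GAPDH and expressed versus untreated cells set to 1.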

[2] = Cytotoxicity against human HCT-116 cells assessed as cell growth inhibition incubated for 72 hrs by MTS assay; type: toxicity, cell-based
How it was run: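 HCT-116 cells (ATCC; split every other day, no more than five generations, mycoplasma-tested) plated at 5 × 10³ cells/well in supplemented McCoy's 5a and grown 24 h at 37 °C, 5% CO₂. Compound added from DMSO (0.5% DMSO final) for 72 h. Cells washed with PBS, MTS reagent added for 2 h at 37 °C, A490 read against A690. GI₅₀ fitted from dose curves of 3 biological replicates.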

HCT-116 [3] = assay: Cytotoxicity against human HCT-116 cells assessed as reduction in cell viability at 500 nM incubated for 24 hrs by MTS assay; type: toxicity, cell-based; conditions: hct-116, 24 h, 0.5 µM
How it was run: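 HCT-116 cells plated at 5 × 10³ cells/well in supplemented McCoy's 5a and grown 24 h at 37 °C, 5% CO₂. Compound given at 500 nM, the top dose of the 24 h splicing series, in 0.5% DMSO for 24 h. Cells washed with PBS, MTS reagent added for 2 h at 37 °C, A490 read against A690.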

HCT-116 [4] = assay: Cytotoxicity against human HCT-116 cells assessed as reduction in cell viability at 9 uM incubated for 4 hrs by MTS assay; type: toxicity, cell-based; conditions: hct-116, 4 h
SF3B2 pre-mRNA [5] = assay: Modulation of splicing in SF3B2 pre-mRNA in human HCT-116 cells assessed as intron 10 retention at 100 to 500 nM incubated for 24 hrs by qRT-PCR analysis; type: functional, cell-based; conditions: dose 100-500 nM; how it was run: as §1
DNAJB1 pre-mRNA [6] = assay: Modulation of splicing in DNAJB1 pre-mRNA in human HCT-116 cells assessed as intron 2 retention level at 9 uM incubated for 4 hrs by qRT-PCR analysis; type: functional, cell-based; conditions: filed as modulator
SF3A1 pre-mRNA [7] = assay: Modulation of splicing in SF3A1 pre-mRNA in human HCT-116 cells assessed as intron 6 retention at 100 to 500 nM incubated for 24 hrs by qRT-PCR analysis; type: functional, cell-based; conditions: dose 100-500 nM
How it was run: (§2)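 HCT-116 cells in supplemented McCoy's 5a with 0.5% DMSO, treated 24 h at 100, 250 or 500 nM; untreated cells as control. Total RNA isolated, 1 µg DNase I-treated, reverse transcribed. qPCR on 5 ng cDNA with 2.5 µM each primer, 40 cycles of 95 °C 30 s, 55 °C 60 s, 72 °C 60 s. Splice-event primers for intron retention or exon skipping; SF2 primers measure total expression. 2^-CT method relative to GAPDH, untreated set at 1.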

SF3A3 pre-mRNA [8] = assay: Modulation of splicing in SF3A3 pre-mRNA in human HCT-116 cells assessed as intron 5 retention level at 9 uM incubated for 4 hrs by qRT-PCR analysis; type: functional, cell-based; conditions: filed as modulator
How it was run: as §1, with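 “5a, compound added from DMSO stock to a final” for “5a with”, “DMSO, 4” for “final DMSO were treated for 24”, “a single standardized concentration per analogue.” for “100, 250 or 500 nM.”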

SF3A1 pre-mRNA [9] = assay: Modulation of splicing in SF3A1 pre-mRNA in human HCT-116 cells assessed as intron 6 retention level at 9 uM incubated for 4 hrs by qRT-PCR analysis; type: functional, cell-based; conditions: filed as modulator
HCT-116 [10] = assay: Modulation of splicing in MCL-1L pre-mRNA in human HCT-116 cells assessed as intron 5 retention at 100 to 500 nM incubated for 24 hrs by qRT-PCR analysis; type: functional, cell-based; conditions: dose 100-500 nM; how it was run: as §2
SF3A3 pre-mRNA [11] = assay: Modulation of splicing in SF3A3 pre-mRNA in human HCT-116 cells assessed as intron 5 retention at 100 to 500 nM incubated for 24 hrs by qRT-PCR analysis; type: functional, cell-based; conditions: dose 100-500 nM; how it was run: as §2
SF3B2 pre-mRNA [12] = assay: Modulation of splicing in SF3B2 pre-mRNA in human HCT-116 cells assessed as intron 10 retention level at 9 uM incubated for 4 hrs by qRT-PCR analysis; type: functional, cell-based; conditions: filed as modulator
How it was run: as §1, with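 “5a, compound added from DMSO stock to a final” for “5a with”, “DMSO, 4” for “final DMSO were treated for 24”, “a single standardized concentration per analogue.” for “100, 250 or 500 nM.”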

DNAJB1 pre-mRNA [13] = assay: Modulation of splicing in DNAJB1 pre-mRNA in human HCT-116 cells assessed as intron 2 retention at 100 to 500 nM incubated for 24 hrs by qRT-PCR analysis; type: functional, cell-based; conditions: dose 100-500 nM; how it was run: as §2
SF3B1 pre-mRNA [14] = assay: Modulation of splicing in SF3B1 pre-mRNA in human HCT-116 cells assessed as intron 13 retention level at 9 uM incubated for 4 hrs by qRT-PCR analysis; type: functional, cell-based; conditions: filed as modulator
How it was run: as §1, with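 “5a, compound added from DMSO stock to a final” for “5a with”, “DMSO, 4” for “final DMSO were treated for 24”, “a single standardized concentration per analogue.” for “100, 250 or 500 nM.”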

HCT-116 [15] = assay: Upregulation of PLK-1 mRNA expression in human HCT-116 cells at 100 to 500 nM incubated for 24 hrs by qRT-PCR analysis; type: functional, cell-based; conditions: dose 100-500 nM
How it was run: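 24 h treatment of HCT-116 cells at 100, 250 or 500 nM, 0.5% final DMSO in supplemented McCoy's 5a. RNA isolated, DNase-treated, then qRT-PCR with 2.5 µM each primer on 5 ng cDNA. Levels by the 2^-CT method relative to GAPDH, normalized to untreated cells at 1.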

AURKA pre-mRNA [16] = assay: Modulation of splicing in AURKA pre-mRNA in human HCT-116 cells assessed as effect on exon 4 skipping at 9 uM incubated for 4 hrs by qRT-PCR analysis; type: functional, cell-based; conditions: filed as modulator
SF3A1 pre-mRNA [17] = assay: Modulation of splicing in SF3A1 pre-mRNA in human HCT-116 cells assessed as intron 6 retention level at 750 nM incubated for 4 hrs by qRT-PCR analysis; type: functional, cell-based; conditions: filed as modulator
HCT-116 [18] = assay: Cytotoxicity against human HCT-116 cells assessed as reduction in cell viability at 750 nM incubated for 4 hrs by MTS assay; type: toxicity, cell-based; conditions: hct-116, 4 h, 0.75 µM
DNAJB1 pre-mRNA [19] = assay: Modulation of splicing in DNAJB1 pre-mRNA in human HCT-116 cells assessed as intron 2 retention level at 750 nM incubated for 4 hrs by qRT-PCR analysis; type: functional, cell-based; conditions: filed as modulator
SF3B2 pre-mRNA [20] = assay: Modulation of splicing in SF3B2 pre-mRNA in human HCT-116 cells assessed as intron 10 retention level at 750 nM incubated for 4 hrs by qRT-PCR analysis; type: functional, cell-based; conditions: filed as modulator
How it was run: as §1, with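 “5a, compound added from DMSO stock to a final” for “5a with”, “DMSO, 4” for “final DMSO were treated for 24”, “a single standardized concentration per analogue.” for “100, 250 or 500 nM.”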

SF3B1 pre-mRNA [21] = assay: Modulation of splicing in SF3B1 pre-mRNA in human HCT-116 cells assessed as intron 13 retention level at 750 nM incubated for 4 hrs by qRT-PCR analysis; type: functional, cell-based; conditions: filed as modulator
How it was run: as §1, with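 “5a, compound added from DMSO stock to a final” for “5a with”, “DMSO, 4” for “final DMSO were treated for 24”, “a single standardized concentration per analogue.” for “100, 250 or 500 nM.”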

AURKA pre-mRNA [22] = assay: Modulation of splicing in AURKA pre-mRNA in human HCT-116 cells assessed as effect on exon 4 skipping at 750 nM incubated for 4 hrs by qRT-PCR analysis; type: functional, cell-based; conditions: filed as modulator
SF3A3 pre-mRNA [23] = assay: Modulation of splicing in SF3A3 pre-mRNA in human HCT-116 cells assessed as intron 5 retention level at 750 nM incubated for 4 hrs by qRT-PCR analysis; type: functional, cell-based; conditions: filed as modulator

**Q.** Which Activity (SF3B1 pre-mRNA [1]) does the source give for `CC[C@H](OC)[C@@H](C)[C@@H]1O[C@H]1[C@@H](O)[C@H](C)/C=C/C=C(\C)[C@H]1OC(=O)C[C@H](O)CC[C@@](C)(O)[C@@H](OC(C)=O)/C=C/[C@@H]1C` here?
**A.** The Activity was “inactive”.

**Q.** And the GI50 at 72 h [2]?
**A.** Its GI50 at 72 h is 470 nM.

**Q.** What about the Activity (HCT-116 [3]) of the same compound?
**A.** The Activity was “Non-Toxic”.

**Q.** And the Activity (HCT-116 [4])?
**A.** The Activity was “Non-Toxic”.

**Q.** And the Activity (SF3B2 pre-mRNA [5])?
**A.** The Activity was “inactive”.

**Q.** What about the Activity (DNAJB1 pre-mRNA [6]) of the same compound?
**A.** Its Activity is greater than 3.

**Q.** What about the Activity (SF3A1 pre-mRNA [7]) of the same compound?
**A.** Its Activity is “inactive”.

**Q.** What about the Activity (SF3A3 pre-mRNA [8]) of the same compound?
**A.** The Activity was less than 3.

**Q.** And the Activity (SF3A1 pre-mRNA [9])?
**A.** Its Activity is greater than 3.

**Q.** And the Activity (HCT-116 [10])?
**A.** The Activity was “inactive”.

**Q.** And the Activity (SF3A3 pre-mRNA [11])?
**A.** The Activity was “inactive”.

**Q.** What about the Activity (SF3B2 pre-mRNA [12]) of the same compound?
**A.** Its Activity is greater than 3.

**Q.** What about the Activity (DNAJB1 pre-mRNA [13]) of the same compound?
**A.** The Activity was “inactive”.

**Q.** What about the Activity (SF3B1 pre-mRNA [14]) of the same compound?
**A.** The Activity was less than 3.

**Q.** What about the Activity (HCT-116 [15]) of the same compound?
**A.** Its Activity is “Active”.

**Q.** And the Activity (AURKA pre-mRNA [16])?
**A.** Its Activity is “Active”.

**Q.** Which results are given for `CC[C@H](OC)[C@@H](C)[C@H]1O[C@@H]1[C@@H](OC)[C@H](C)/C=C/C=C(\C)[C@H]1OC(=O)C[C@H](O)CC[C@@](C)(O)[C@@H](OC(C)=O)/C=C/[C@@H]1C`?
**A.** Activity (SF3A1 pre-mRNA [17]): > 3; GI50 at 72 h [2]: 40.5 nM; Activity (HCT-116 [18]): Non-Toxic; Activity (DNAJB1 pre-mRNA [19]): > 3; Activity (SF3B2 pre-mRNA [20]): > 3; Activity (SF3B1 pre-mRNA [21]): < 3; Activity (AURKA pre-mRNA [22]): Active; Activity (SF3A3 pre-mRNA [23]): < 3
